ChEMBL document CHEMBL1143821, “Fatty acyl benzamido antibacterials based on inhibition of DnaK-catalyzed protein folding” (J Biol Chem, 2007)
In brackets after ≈: the same amount, converted by molar mass. Activity calls are given as the source filed them. No cut-off for these calls is given here.

System: not listed separately
Experiment: Inhibition of secondary amide peptide bond cis/trans isomerase activity of Escherichia coli MC4100 DnaK assessed as RNase T1P39A refolding assay

| SMILES | IC50 [µM] |
| --- | --- |
| CCCCCCCCCCCCCC(=O)NCc1ccc(C(=O)N[C@H](C(=O)O)[C@@H](C)CC)cc1 | 2.7 |

System: Escherichia coli
Experiment: Increase heat shock-induced protein aggregation in wild type Escherichia coli MC4100
Assay type: functional, organism-based
Summary of the method: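 Wild-type MC4100 was grown at 30 °C to mid-exponential phase, exposed 15 min to compound (0.13 or 0.066 mg/ml), heat-shocked 30 min at 45 °C, then recovered 3 h at 30 °C. The Nonidet P-40-insoluble aggregated protein fraction was isolated by lysozyme/sonication lysis and differential centrifugation, then run on 12.5% SDS-PAGE with Coomassie stain, equal cell numbers per lane. ΔdnaK cells were the reference.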

| SMILES | Activity |
| --- | --- |
| CCCCCCCCCCCCCC(=O)NCc1ccc(C(=O)N[C@H](C(=O)O)[C@@H](C)CC)cc1 | Active |

System: Escherichia coli
Experiment: Inhibition of Escherichia coli MC4100 DnaK-reduced carboxymethylated lactalbumin complex up to 500 uM

| SMILES | Activity |
| --- | --- |
| CCCCCCCCCCCCCC(=O)NCc1ccc(C(=O)N[C@H](C(=O)O)[C@@H](C)CC)cc1 | inactive |

System: Escherichia coli
Experiment: Inhibition of ATPase activity of Escherichia coli MC4100 DnaK at 150 uM
Summary of the method: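 Steady-state ATPase assay. 1 µM DnaK preincubated with 150 µM inhibitor for 10 min at 30 °C. Reaction started with 330 µM ATP and followed for at least 10 min.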

| SMILES | Activity |
| --- | --- |
| CCCCCCCCCCCCCC(=O)NCc1ccc(C(=O)N[C@H](C(=O)O)[C@@H](C)CC)cc1 | inactive |

System: Escherichia coli
Experiment: Effect on membrane permeability of Escherichia coli MC4100 assessed as beta lactamase activity in medium at 25 degC
Assay type: functional
Summary of the method: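 Cells were grown with 200 μM compound for 24 h. β-Lactamase activity released to the medium was compared with total activity.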

| SMILES | Activity [%] |
| --- | --- |
| CCCCCC(=O)NCc1ccc(C(=O)N[C@H](C(=O)O)[C@@H](C)CC)cc1 | 3.68 |
| CCCCCCCCCCCCCC(=O)NCc1ccc(C(=O)N[C@H](C(=O)O)[C@@H](C)CC)cc1 | 0.89 |

System: not listed separately
Experiment: Inhibition of Escherichia coli MC4100 DnaK assessed as effect on luciferase refolding
Summary of the method: (§1)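 Firefly luciferase was denatured 1 h at 10 °C in 6.0 M guanidinium chloride with 5 mM DTT, Tris pH 7.4, at 2.08 μM. It was diluted to 10.4 nM into MOPS pH 7.8 buffer with 1 mM ATP, 5 mM MgCl2, 436 nM DnaK, 160 nM DnaJ and 436 nM GrpE, preincubated 10 min with compound, at 10 °C and 30 °C. Activity was read by luminescence after 1 h. IC50 from a one-site competition fit.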

| SMILES | IC50 [µg/mL] |
| --- | --- |
| CCCCCC(=O)NCc1ccc(C(=O)N[C@H](C(=O)O)[C@@H](C)CC)cc1 | > 400 |
| CCCCCCCCCCCCCC(=O)NCc1ccc(C(=O)N[C@@H](Cc2ccccc2)C(=O)O)cc1 | 3.9 (≈ 7.67 µM) |
| CCCCCCCCCCCCCC(=O)NCc1ccc(C(=O)NCC(=O)O)cc1 | 5.5 (≈ 13.1 µM) |
| CCCC/C=C\CCCCCCCC(=O)NCc1ccc(C(=O)N[C@H](C(=O)O)[C@@H](C)CC)cc1 | 0.75 (≈ 1.59 µM) |
| CCCCCCCCCCCCCC(=O)NCc1ccc(C(=O)N[C@H](C(=O)O)[C@@H](C)CC)cc1 | 4.9 (≈ 10.3 µM) |

The next lines start with the values.

| IC50 [µg/mL] | SMILES |
| --- | --- |
| 7 (≈ 14.7 µM) | CCCCCCCCCCCCCC(=O)NCc1cccc(C(=O)N[C@H](C(=O)O)[C@@H](C)CC)c1 |
| 1.1 (≈ 2.39 µM) | CCCCCCCCCCCCCC(=O)Nc1ccc(C(=O)N[C@H](C(=O)O)[C@@H](C)CC)cc1 |
| 6.1 (≈ 12.9 µM) | CCCCCCCCCCCCCC(=O)NCc1ccc(C(=O)N[C@H](C(N)=O)[C@@H](C)CC)cc1 |
| 35.9 (≈ 99.6 µM) | CC/C=C/CC(=O)NCc1ccc(C(=O)N[C@H](C(=O)O)[C@@H](C)CC)cc1 |

System: Escherichia coli
Experiment: Binding affinity to DnaK in Escherichia coli MC4100 at 0.7 mM by pull-down assay
Summary of the method: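 MC4100 grown overnight in LB at 42 °C and lysed by sonication. Lysate incubated 1 h at room temperature with 0.7 mM biotinylated inhibitor in buffer C (20 mM Tris/HCl pH 7.5, 50 mM KCl, 1 mM MgCl2). BSA-blocked streptavidin beads then added for a further 1 h. Beads washed twice; bound protein eluted with 1.92 mM (final) non-biotinylated parent inhibitor. Read by SDS-PAGE and anti-DnaK immunoblot.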

| SMILES | Activity |
| --- | --- |
| CCCCCCCCCCCCCC(=O)NCc1ccc(C(=O)N[C@H](C(=O)O)[C@@H](C)CC)cc1 | Active |

System: Escherichia coli
Experiment: Antimicrobial activity against Escherichia coli MC4100 up to 1.4 mg/ml at 37 degC
Assay type: functional, organism-based

| SMILES | Activity |
| --- | --- |
| CCCCCCCCCCCCCC(=O)NCc1ccc(C(=O)N[C@H](C(=O)O)[C@@H](C)CC)cc1 | inactive |

System: Escherichia coli
Experiment: Inhibition of IPTG-induced thermotolerance in heat shocked Escherichia coli MC4100 expressing delta-DnaK at 1.35 mM
Assay type: functional, organism-based
Summary of the method: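 E. coli MC4100 ΔdnaK pTrc99A-DnaK was grown at 30 °C in Terrific Broth and induced 1 h with 0–1.0 mM IPTG. Cells were heat-shocked 210 s at 57 °C with 1.35 mM compound added just before, then iced 2 min. Serial dilutions were spotted on LB with marker and IPTG and grown 12 h at 30 °C. DnaK levels were checked by immunoblot.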

| SMILES | Activity |
| --- | --- |
| CCCCCCCCCCCCCC(=O)NCc1ccc(C(=O)N[C@H](C(=O)O)[C@@H](C)CC)cc1 | Active |

System: Escherichia coli
Experiment: Increase in transcriptional activity of heat shock inducible pGroESL promoter of sigma32 gene in Escherichia coli MC4100 at 200 uM assessed as beta galactosidase activity after 12 hrs at 42 degC
Assay type: functional

| SMILES | Activity | Fold change |
| --- | --- | --- |
| CCCCCC(=O)NCc1ccc(C(=O)N[C@H](C(=O)O)[C@@H](C)CC)cc1 | inactive |  |
| CCCCCCCCCCCCCC(=O)NCc1ccc(C(=O)N[C@H](C(=O)O)[C@@H](C)CC)cc1 |  | 2 |

System: Escherichia coli
Experiment: Antimicrobial activity against Escherichia coli MC4100 at 42 degC
Assay type: functional
Summary of the method: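 Liquid growth inhibition in Mueller-Hinton medium, run in triplicate. Compound was dissolved in ethanol/10 mM potassium phosphate pH 7.8, and its concentration was set by absorbance at 236 nm. Varying concentrations were added to mid-log E. coli MC4100 and incubated 24 h at 42 °C, then plated at 37 °C overnight for CFU. MIC = concentration giving 99.9% growth inhibition (NCCLS).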

| SMILES | MIC [µg/mL] |
| --- | --- |
| CCCCCC(=O)NCc1ccc(C(=O)N[C@H](C(=O)O)[C@@H](C)CC)cc1 | 1000 (≈ 2760 µM) |
| CCCCCCCCCCCCCC(=O)NCc1ccc(C(=O)N[C@@H](Cc2ccccc2)C(=O)O)cc1 | 1200 (≈ 2360 µM) |
| CCCCCCCCCCCCCC(=O)NCc1ccc(C(=O)NCC(=O)O)cc1 | > 500 |
| CCCC/C=C\CCCCCCCC(=O)NCc1ccc(C(=O)N[C@H](C(=O)O)[C@@H](C)CC)cc1 | 630 (≈ 1330 µM) |
| CCCCCCCCCCCCCC(=O)NCc1ccc(C(=O)N[C@H](C(=O)O)[C@@H](C)CC)cc1 | 380 (≈ 801 µM) |

Continued, values first:

| MIC [µg/mL] | SMILES |
| --- | --- |
| > 2000 | CCCCCCCCCCCCCC(=O)NCc1cccc(C(=O)N[C@H](C(=O)O)[C@@H](C)CC)c1 |
| > 60 | CCCCCCCCCCCCCC(=O)Nc1ccc(C(=O)N[C@H](C(=O)O)[C@@H](C)CC)cc1 |
| 1200 (≈ 2530 µM) | CCCCCCCCCCCCCC(=O)NCc1ccc(C(=O)N[C@H](C(N)=O)[C@@H](C)CC)cc1 |
| 280 (≈ 777 µM) | CC/C=C/CC(=O)NCc1ccc(C(=O)N[C@H](C(=O)O)[C@@H](C)CC)cc1 |

System: Escherichia coli
Experiment: Activation of Escherichia coli MC4100 RNA polymerase at 200 uM by transcription assay
Summary of the method: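 In vitro transcription of small circular single-strand DNA universal templates by purified E. coli RNA polymerase core enzyme, run per the kit manufacturer's protocol.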

| SMILES | Activity |
| --- | --- |
| CCCCCCCCCCCCCC(=O)NCc1ccc(C(=O)N[C@H](C(=O)O)[C@@H](C)CC)cc1 | inactive |

System: Escherichia coli
Experiment: Induction of heat shock response in Escherichia coli MC4100 at 30 degC
Assay type: functional, organism-based

| SMILES | Activity |
| --- | --- |
| CCCCCCCCCCCCCC(=O)NCc1ccc(C(=O)N[C@H](C(=O)O)[C@@H](C)CC)cc1 | inactive |

System: not listed separately
Experiment: Displacement of sigma32 derived peptide from Escherichia coli MC4100 DnaK

| SMILES | IC50 [µM] | Kd [µM] |
| --- | --- | --- |
| CCCCCCCCCCCCCC(=O)NCc1ccc(C(=O)N[C@H](C(=O)O)[C@@H](C)CC)cc1 | 29.1 | 2.6 |

System: not listed separately
Experiment: Toxicity against human erythrocytes assessed as hemolytic activity
Assay type: cell-based, Erythrocyte
Summary of the method: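 Human erythrocytes were washed in Tris-buffered saline pH 7.4. Cells at 2.5×10^8 cells/ml were exposed to 3.1–50 μg/ml compound for 30 min at 42 °C with gentle shaking, chilled, and centrifuged. Hemoglobin in the supernatant was read at 550 nm after 10-fold dilution in 0.5% NH4OH. Saponin 100 mg/liter = 100%, phosphate buffer = 0%. EC50 from dose-response curves.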

| SMILES | EC50 [µg/mL] |
| --- | --- |
| CCCCCC(=O)NCc1ccc(C(=O)N[C@H](C(=O)O)[C@@H](C)CC)cc1 | > 1500 |
| CCCCCCCCCCCCCC(=O)NCc1ccc(C(=O)N[C@@H](Cc2ccccc2)C(=O)O)cc1 | > 200 |
| CCCCCCCCCCCCCC(=O)NCc1ccc(C(=O)NCC(=O)O)cc1 | > 50 |
| CCCCCCCCCCCCCC(=O)NCc1cccc(C(=O)N[C@H](C(=O)O)[C@@H](C)CC)c1 | 84 (≈ 177 µM) |
| CCCCCCCCCCCCCC(=O)Nc1ccc(C(=O)N[C@H](C(=O)O)[C@@H](C)CC)cc1 | > 10 |
| CCCCCCCCCCCCCC(=O)NCc1ccc(C(=O)N[C@H](C(N)=O)[C@@H](C)CC)cc1 | 100 (≈ 211 µM) |
| CC/C=C/CC(=O)NCc1ccc(C(=O)N[C@H](C(=O)O)[C@@H](C)CC)cc1 | > 1500 |
| CCCC/C=C\CCCCCCCC(=O)NCc1ccc(C(=O)N[C@H](C(=O)O)[C@@H](C)CC)cc1 | 350 (≈ 740 µM) |
| CCCCCCCCCCCCCC(=O)NCc1ccc(C(=O)N[C@H](C(=O)O)[C@@H](C)CC)cc1 | 66 (≈ 139 µM) |

System: not listed separately
Experiment: Inhibition of secondary amide peptide bond cis/trans isomerase activity of Escherichia coli MC4100 DnaK/DnaJ/GrpE assessed as luciferase refolding
Summary of the method: as §1

| SMILES | IC50 [µM] |
| --- | --- |
| CCCCCCCCCCCCCC(=O)NCc1ccc(C(=O)N[C@H](C(=O)O)[C@@H](C)CC)cc1 | 9.5 |

System: Escherichia coli
Experiment: Antimicrobial activity against Escherichia coli MC4100 delta-tig at 30 degC
Assay type: functional

| SMILES | MIC [µg/mL] |
| --- | --- |
| CCCCCCCCCCCCCC(=O)NCc1ccc(C(=O)N[C@H](C(=O)O)[C@@H](C)CC)cc1 | 860 (≈ 1810 µM) |

System: Escherichia coli
Experiment: Antimicrobial activity against Escherichia coli MC4100 at 30 degC
Assay type: functional

| SMILES | MIC [µg/mL] |
| --- | --- |
| CCCCCCCCCCCCCC(=O)NCc1ccc(C(=O)N[C@H](C(=O)O)[C@@H](C)CC)cc1 | ≥ 5000 |

System: Escherichia coli
Experiment: Increase in transcriptional activity of heat shock inducible PhtrL-lacZ promoter of sigma32 gene in Escherichia coli MC4100 at 200 uM assessed as beta galactosidase activity after 12 hrs at 42 degC
Assay type: functional, organism-based

| SMILES | Activity |
| --- | --- |
| CCCCCCCCCCCCCC(=O)NCc1ccc(C(=O)N[C@H](C(=O)O)[C@@H](C)CC)cc1 | inactive |

System: Escherichia coli
Experiment: Increase in transcriptional activity of heat shock inducible PhtrP-lacZ promoter of sigma32 gene in Escherichia coli MC4100 at 200 uM assessed as beta galactosidase activity after 12 hrs at 42 degC
Assay type: functional, organism-based

| SMILES | Activity |
| --- | --- |
| CCCCCCCCCCCCCC(=O)NCc1ccc(C(=O)N[C@H](C(=O)O)[C@@H](C)CC)cc1 | inactive |

System: Escherichia coli
Experiment: Increase in transcriptional activity of heat shock inducible rpoDPhs promoter of sigma32 gene in Escherichia coli MC4100 at 200 uM assessed as beta galactosidase activity after 12 hrs at 42 degC
Assay type: functional

| SMILES | Activity | Fold change |
| --- | --- | --- |
| CCCCCC(=O)NCc1ccc(C(=O)N[C@H](C(=O)O)[C@@H](C)CC)cc1 | inactive |  |
| CCCCCCCCCCCCCC(=O)NCc1ccc(C(=O)N[C@H](C(=O)O)[C@@H](C)CC)cc1 |  | 2 |
